This note sets out measurements from publication PMC3109609 (Journal of medicinal chemistry, 2010).

As usually defined, the chromatographic logP is a lipophilicity value derived from retention on a column. Low readings indicate lower lipophilicity, high ones higher lipophilicity.

One series has as its target human ΔF508-CFTR (Homo sapiens, UniProt P13569, DEL508-508). The experiment in a line: ΔF508-CFTR corrector activity assay. The following applies: concentration-dependent increase in I− influx in FRT ΔF508-CFTR cells. It counts as cell-based.
The format of series [1] is physicochemical. Put shortly: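 Reverse-phase HPLC retention time gave log k (capacity factor). A calibration line of log k against known logP was built from reference compounds and used to convert each test compound's log k to logP.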

The structures appear in SMILES notation. Values joined by “and” are separate entries in the source; they are usually repeats but may differ in a detail not shown here. Equal values may be shown once.

For the compound `COc1ccc(NC(=O)c2cc(-c3sc(NC(=O)C(C)(C)C)nc3C)n(-c3ccc(Br)cc3)n2)cc1` [11d, 1-(4-Bromophenyl)-N-(4-methoxyphenyl)-5-(4-methyl-2-pivalamidothiazol-5-yl)-1H-pyrazole-3-carboxamide], the “ΔF508-CFTR corrector activity (in words)” value on human ΔF508-CFTR was “relatively low activity”.
The compound `COc1ccc(Cl)cc1Cn1nc(-c2sc(NC(=O)C(C)(C)C)nc2C)cc1C(=O)N1CCOCC1` [14h, N-(5-(1-(5-chloro-2-methoxybenzyl)-5-(morpholine-4-carbonyl)-1H-pyrazol-3-yl)-4-methylthiazol-2-yl)pivalamide] came in with a chromatographic logP in series [1] of 4.1. For the same compound, in series [1] (14h compared with bithiazole CF corrector 1), the “logP difference versus bithiazole 1 (lower)” value is 1.2 log units and ~ 1.2 log units.
Take `COc1ccc(Cl)cc1Cn1nc(-c2sc(NC(=O)C(C)(C)C)nc2C)cc1C(=O)NCCO` [14j, 1-(5-chloro-2-methoxybenzyl)-N-(2-hydroxyethyl)-3-(4-methyl-2-pivalamidothiazol-5-yl)-1H-pyrazole-5-carboxamide]: in series [1], the chromatographic logP was 3.5. Also, the “ΔF508-CFTR corrector activity (in words)” value at human ΔF508-CFTR is “retains corrector activity”.
Take `COc1ccc(Cl)cc1Nc1nc(-c2sc(NC(=O)C(C)(C)C)nc2C)cs1` [compound 1, reference compound]: the chromatographic logP in series [1] is more than 5.
